In the library only some 2.9% were active in any assay of this set; here they are far more common.
CHO parental Ca – ATP-evoked calcium signal inhibitors, parental CHO, primary screen, counter-screen for OX1R antagonist project, cell-based, fluorescence, Fluo-8 calcium dye. 330,000 compounds, 0.63% hits. AID 463079, 2010. parental CHO-K1, ATP-induced calcium, Fluo-8 fluorescence. inhibition, % at 5.6 µM;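 active means inhibition above that plate's mean sample inhibition plus 3 SD, cut at about 26% in these data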;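 further: 0% = ATP-challenged DMSO wells and 100% = DMSO wells without ATP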
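material = parental CHO cells | also added = ATP as calcium-mobilizing challenge | dosing = single point at 5.6 µM | detection = intracellular calcium via Fluo-8 no-wash fluorescent dye | read-out = % inhibition | benchmarks = low control ATP plus DMSO, high control DMSO only | repeats = one well per compound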
M1 PAM parental – nonselective calcium activators in parental CHO-K1 cells, primary screen, counter-screen for M1 PAM project, cell-based, Fluo-8 calcium fluorescence, full deck, 1536-well. 360,000 compounds, 0.02% hits. ATP EC20; 0% at ATP EC20, 100% at ATP max. activation, % at 3 µM;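 active means activation above the run cutoff, the mean activation of all test compounds plus 3 SD, cut at about 40% in these data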;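 further: peak over basal fluorescence ratio in a 140 s read after ATP addition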
OX1R antag-1 – OX1R (HCRTR1) antagonists, primary screen, fluorescence, CHO/OX1R cells, Fluo-8 calcium, orexin A | Orexin/Hypocretin receptor type 1 (Homo sapiens), O43613 | Fluo-8 calcium fluorescence | inhibition, % at 5 µM | 330,000 compounds, 0.43% hits;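 active means inhibition above its plate's threshold, mean inhibition of all tested compounds on the plate plus 3 SD, cut at about 37% in these data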;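 further: 0% = orexin A challenge wells and 100% = SB-334867-A antagonist wells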
Target sequence (O43613 whole entry, looked up): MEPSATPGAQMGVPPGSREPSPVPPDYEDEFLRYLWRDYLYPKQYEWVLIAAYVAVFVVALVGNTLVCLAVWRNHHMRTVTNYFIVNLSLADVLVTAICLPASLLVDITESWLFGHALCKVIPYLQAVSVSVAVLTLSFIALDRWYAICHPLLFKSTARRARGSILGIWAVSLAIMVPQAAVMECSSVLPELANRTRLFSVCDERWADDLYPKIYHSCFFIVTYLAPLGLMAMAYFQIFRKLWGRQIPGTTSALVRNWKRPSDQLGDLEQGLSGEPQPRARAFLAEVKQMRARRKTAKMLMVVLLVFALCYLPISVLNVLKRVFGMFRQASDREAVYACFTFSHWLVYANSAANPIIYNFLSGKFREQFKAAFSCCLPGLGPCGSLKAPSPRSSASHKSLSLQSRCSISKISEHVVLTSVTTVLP
OX1R antag-2 – antagonists of human orexin 1 receptor (OX1R); OX1R-expressing cells, FRET antagonist read-out; 330,000 compounds, 1.8% hits; inhibition, % at 6.6 µM; in the data active means inhibition mostly above about 38%, no sharp cut-off; inactive means mostly below about 40%;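 further: 0% = agonist challenge alone and 100% = reference antagonist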
M1 ag parental – counter-screen for M1 agonists: effect in parental CHO-K1 cells | activation, % at 3 µM | 360,000 compounds, 0.48% hits | Fluo-8 calcium fluorescence; scaled to maximal ATP response, vehicle zero; in the data active means activation above about 15%;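 further: untransfected CHO-K1 host cells lacking M1 receptor as counterscreen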
CHO-K1 Ca antag – counter-screen for M1 antagonists: effect in parental CHO-K1 cells | ATP-induced calcium, Fluo-8 fluorescence | inhibition, % at 3 µM | 360,000 compounds, 0.6% hits;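 active means inhibition above a per-plate cutoff, the plate's mean sample inhibition plus 3 SD, cut at about 24% in these data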;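 further: 0% = DMSO plus EC80 ATP and 100% = DMSO alone without ATP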
An asterisk follows results filed as active.

Screening COc1ccc(NC(=O)C2CCCN(S(=O)(=O)c3cccs3)C2)cc1OC (stereo unspecified) returned CHO parental Ca 3.3, M1 PAM parental -0.1, OX1R antag-1 -20.7, OX1R antag-2 12.7, M1 ag parental 4.8 and CHO-K1 Ca antag 4.7.
For O=C(O)CC(Cc1ccccc1)c1ccc2c(c1)OCO2 (stereo unspecified) the results were CHO parental Ca 3.2, M1 PAM parental -9.6, OX1R antag-1 -4.5, OX1R antag-2 12.1, M1 ag parental -0.2 and CHO-K1 Ca antag 32.7*.
For NC(=O)c1cc(Cc2ccccc2)sc1NC(=O)c1ccco1 the results were CHO parental Ca -18.8, M1 PAM parental 12.0, OX1R antag-1 -14.8, OX1R antag-2 25.7, M1 ag parental 1.6 and CHO-K1 Ca antag -8.7.
Screening COCCCNC(=O)/C(C#N)=C/c1c(N2CCN(C)CC2)nc2ccccn2c1=O returned CHO parental Ca -7.4, M1 PAM parental -21.6, OX1R antag-1 -18.9, OX1R antag-2 46.7*, M1 ag parental 0.1 and CHO-K1 Ca antag -3.0.
O=C(COC(=O)c1cc(-c2cccs2)nc2ccccc12)NCc1ccco1 was read as CHO parental Ca -11.6, M1 PAM parental 12.8, OX1R antag-1 16.6, OX1R antag-2 72.3*, M1 ag parental 1.6 and CHO-K1 Ca antag 1.6.
Screening COc1cccc(N2CCN(C(=O)Cn3c(=O)oc4ccccc43)CC2)c1 returned CHO parental Ca -9.1, M1 PAM parental 13.9, OX1R antag-1 -14.5, OX1R antag-2 6.7, M1 ag parental 0.0 and CHO-K1 Ca antag 4.8.
Screening COC(=O)N1CCN(c2ccc(Cl)c(Cl)c2)CC1 returned CHO parental Ca -4.4, M1 PAM parental 7.2, OX1R antag-1 -7.8, OX1R antag-2 20.0, M1 ag parental 8.3 and CHO-K1 Ca antag 7.0.
Screening Nc1nnc(CC(=O)N/N=C/c2ccc([N+](=O)[O-])cc2)s1 returned CHO parental Ca -3.0, M1 PAM parental 26.7, OX1R antag-1 3.4, OX1R antag-2 75.1*, M1 ag parental 4.5 and CHO-K1 Ca antag -16.7.
Screening Cc1ccc(N=C2C(=O)Nc3ccc(C)c(Br)c32)cc1 returned CHO parental Ca -0.7, M1 PAM parental 5.0, OX1R antag-1 -19.6, OX1R antag-2 15.5, M1 ag parental 0.7 and CHO-K1 Ca antag -9.3.
Screening N#Cc1ccsc1NC(=O)COC(=O)c1cc2ccccc2cc1O returned CHO parental Ca -13.7, M1 PAM parental 7.9, OX1R antag-1 -8.3, OX1R antag-2 41.1*, M1 ag parental 4.1 and CHO-K1 Ca antag 2.6.
CCc1ccc(NC(=O)c2c(Cl)nc(C)c(Cl)c2C)cc1 was read as CHO parental Ca -11.7, M1 PAM parental 27.3, OX1R antag-1 -21.8, OX1R antag-2 34.9, M1 ag parental 0.1 and CHO-K1 Ca antag -12.0.
`O=c1cc(-c2ccccc2)nc(SCc2ccccc2F)[nH]1` gave CHO parental Ca 0.2, M1 PAM parental 7.4, OX1R antag-1 -4.1, OX1R antag-2 19.2, M1 ag parental 0.7 and CHO-K1 Ca antag -12.2.
For O=C(CSc1nc2ccccc2c(=O)n1NC(=O)Cc1ccccc1)NCc1ccccc1 the results were CHO parental Ca -6.5, M1 PAM parental 11.5, OX1R antag-1 -10.9, OX1R antag-2 46.0*, M1 ag parental 1.4 and CHO-K1 Ca antag -0.8.
COc1ccc(S(=O)(=O)N2CCN(c3ccc(C)cc3C)CC2)cc1OC was read as CHO parental Ca 35.8*, M1 PAM parental 10.0, OX1R antag-1 -24.6, OX1R antag-2 14.2, M1 ag parental 3.4 and CHO-K1 Ca antag -0.4.
COc1ccc(SC[C@H](C)CN2CC[C@H](NC(=O)OCc3ccccc3)CCC2=O)cc1 was read as CHO parental Ca -2.9, M1 PAM parental 9.1, OX1R antag-1 14.7, OX1R antag-2 12.2, M1 ag parental 0.2 and CHO-K1 Ca antag -14.4.
`COCCOc1nc2c(c(=O)n(C)c(=O)n2C)n1Cc1cccc(OC)c1` gave CHO parental Ca 44.8*, M1 PAM parental 15.9, OX1R antag-1 -6.8, OX1R antag-2 5.3, M1 ag parental 4.7 and CHO-K1 Ca antag 5.7.
For Cc1ccc(NC(=O)c2cc(-c3cccc(O)c3)on2)cc1C the results were CHO parental Ca 20.9, M1 PAM parental -5.2, OX1R antag-1 13.0, OX1R antag-2 37.9*, M1 ag parental 0.6 and CHO-K1 Ca antag -7.8.
`N=c1c(C(=O)NC2CCCCC2)cc2c(=O)n3ccccc3nc2n1CC1CCCO1` (stereo unspecified) gave CHO parental Ca -6.3, M1 PAM parental 13.2, OX1R antag-1 -13.0, OX1R antag-2 60.3*, M1 ag parental -0.1 and CHO-K1 Ca antag -12.9.
For CNc1nc(SC)n(C)c(=O)c1N=O the results were CHO parental Ca -8.3, OX1R antag-1 -6.5 and OX1R antag-2 48.4*.
For COc1cc(/C=C/c2nnc3c4ccccc4ncn23)cc(OC)c1OC the results were CHO parental Ca -2.6, M1 PAM parental 9.3, OX1R antag-1 -3.4, OX1R antag-2 64.8*, M1 ag parental 4.5 and CHO-K1 Ca antag 2.3.
O=C(c1ccccc1)c1ccc(OCC(O)CNCc2ccc(F)cc2)cc1 (stereo unspecified) was read as M1 PAM parental 7.5, M1 ag parental 7.4 and CHO-K1 Ca antag 2.1.
`COc1ccc(OC)c(CC(NC(C)=O)C(=O)NC2CCN(c3cc(C)nc4ncnn34)CC2)c1` (stereo unspecified) gave CHO parental Ca 31.5*, OX1R antag-1 -3.4 and OX1R antag-2 -0.5.
`O=C(Nc1cccc(Cl)c1)OCCOC(=O)Nc1cccc(Cl)c1` gave M1 PAM parental -2.2, M1 ag parental 0.9 and CHO-K1 Ca antag -17.1.
Screening CN(C)c1ncc(S(=O)(=O)c2ccccc2)c(-c2ccc(Cl)cc2Cl)n1 returned CHO parental Ca 4.4, M1 PAM parental 21.3, OX1R antag-1 -13.4, OX1R antag-2 53.1*, M1 ag parental -0.1 and CHO-K1 Ca antag -14.3.
Screening O=C(CNC(=O)c1cccs1)Nc1cccc(S(=O)(=O)N2CCOCC2)c1 returned M1 PAM parental -9.6, M1 ag parental 0.2 and CHO-K1 Ca antag -3.8.
For O=C(CN1C(=O)NC(c2ccccc2)(c2ccccc2)C1=O)NC1CCCC1 the results were CHO parental Ca -15.6, M1 PAM parental 12.6, OX1R antag-1 -17.9, OX1R antag-2 6.3, M1 ag parental 0.5 and CHO-K1 Ca antag -11.1.
Screening O=C(Oc1ccccc1C(=S)N1CCOCC1)c1cccc([N+](=O)[O-])c1 returned CHO parental Ca -14.7, M1 PAM parental -3.2, OX1R antag-1 -21.8, OX1R antag-2 19.4, M1 ag parental 0.0 and CHO-K1 Ca antag -4.0.

Screens as filed in PubChem.
